The text below walks through data of ChEMBL document CHEMBL1143359, “Synthesis and in vitro anti-proliferative activity of beta-elemene monosubstituted derivatives in HeLa cells mediated through arrest of cell cycle at the G1 phase” (Bioorg Med Chem, 2009).

Active and inactive are the calls of the source. The rule behind the calls is not given here.

Type in all cases: functional, cell-based
In assay [1] the test system is HeLa. Briefly: Cell cycle arrest in human HeLa cells assessed as increase in G1 phase cells after 24 hrs by flow cytometry using propidium iodide staining. Summed up: (§1)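 After 24 h drug exposure at 37 °C, HeLa cells were trypsinized. About 1 × 10⁶ cells were washed twice in cold PBS and fixed overnight in chilled 75% methanol at −20 °C. DNA content was measured by propidium iodide flow cytometry, and the percentage of cells in each cycle phase was calculated. Untreated cultures served as controls.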
(In flow cytometry, cells or beads pass a laser one at a time.)

For assay [2], the system named is HeLa. Briefly: Antiproliferative activity against human HeLa cells after 24 hrs by WST-1 assay. Summed up:
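HeLa cells grown in RPMI 1640 with 10% inactivated FBS, penicillin, streptomycin and L-glutamine at 37 °C under 5% CO2. They were trypsinized, seeded at 5 × 10³ cells/well, and left 12 h. Compounds were added at five concentrations for 24 h. WST-1 was added and absorbance read at 450 nm. IC50 was calculated from absorbance.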
(In general: Tetrazolium dyes change colour on reduction, which living cells bring about.)

Assay [3] concerns HeLa. Briefly: Decrease in Rb phosphorylation in human HeLa cells after 24 hrs by Western blotting. Summed up: (§2)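 HeLa cells were treated 24 h, trypsinized, washed in ice-cold PBS and lysed on ice in RIPA with PMSF. Lysates were clarified at 12,000 rpm, 4 °C, 15 min, and protein was measured by Bradford. Extracts ran on 12% SDS–PAGE onto PVDF, with milk/Tween blocking for 2 h. Rabbit anti-cyclin D1 and anti-Rb (1:100) and biotinylated anti-rabbit (1:400) were each applied 1 h at 37 °C, with ABC detection. β-actin was the loading control.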

For assay [4], the system named is HeLa. Briefly: Decrease in Rb protein expression in human HeLa cells after 24 hrs by Western blotting. Summed up:
as §2
Background: A western blot detects proteins with antibodies after separation by electrophoresis.

In assay [5] the test system is HeLa. Briefly: Cell cycle arrest in human HeLa cells assessed as decrease in S phase cells after 24 hrs by flow cytometry using propidium iodide staining. The method, boiled down: as §1
Assay [6] has as its system HeLa. Briefly: Cell cycle arrest in human HeLa cells assessed as decrease in G2-M phase cells after 24 hrs by flow cytometry using propidium iodide staining. The method, boiled down: as §1
Assay [7] has as its system HeLa. Briefly: Decrease in CyclinD1 protein expression in human HeLa cells after 24 hrs by Western blotting. Summed up: as §2

Broadly, the IC50 is the midpoint of a concentration-inhibition curve. Read a low IC50 as greater potency in that assay. With `C=C[C@]1(C)CC[C@@H](C(=C)CNC2CCCCCCC2)C[C@H]1C(=C)C`, in assay [1], the result was Active. Further, the IC50 in assay [2] was determined as 5.9 µM.

As to `C=C[C@]1(C)CC[C@@H](C(=C)CNC(C)C)C[C@H]1C(=C)C`, the outcome in assay [1] was Active. This compound gave an IC50 in assay [2] of 0.04 µM.

On to `C=C[C@]1(C)CC[C@@H](C(=C)Cn2ccnc2)C[C@H]1C(=C)C`, for which, in assay [1], the result was Active. For the same compound, 15.7 µM corresponded to half-maximal inhibition in assay [2] (IC50).

Take `C=C[C@]1(C)CC[C@@H](C(=C)CNC(C)(C)C)C[C@H]1C(=C)C`: the result in assay [1] was Active. Also, it took 25.4 µM to reach half-maximal inhibition in assay [2] (IC50).

Turning to `C=C[C@]1(C)CC[C@@H](C(=C)COCC)C[C@H]1C(=C)C`, in assay [1], the outcome was Active. For the same compound, the IC50 in assay [2] amounted to 106 µM.

Take `C=C[C@]1(C)CC[C@@H](C(=C)CNC2CCCC2)C[C@H]1C(=C)C`: the result in assay [1] was Active. Besides, 0.52 µM corresponded to half-maximal inhibition in assay [2] (IC50).

Turning to `C=C[C@]1(C)CC[C@@H](C(=C)CNCCCC)C[C@H]1C(=C)C`, the outcome in assay [1], in assay [3], in assay [5], in assay [6] and in assay [7] was Active. The result in assay [4] was inactive. The same compound showed a half-maximal inhibitory concentration (IC50) in assay [2] of 10.8 µM.

`C=C[C@]1(C)CC[C@@H](C(=C)CN(CC)CC)C[C@H]1C(=C)C`: the outcome in assay [1] was Active. Further, the 50% inhibitory concentration (IC50) in assay [2] was 14.3 µM.

As for `C=C[C@]1(C)CC[C@@H](C(=C)COCCCC)C[C@H]1C(=C)C`, the outcome in assay [1] was Active. In assay [2], the IC50 came out at 266 µM.

Turning to `C=C[C@]1(C)CC[C@@H](C(=C)COC)C[C@H]1C(=C)C`, the outcome in assay [1] was Active. In assay [2], this compound registered an IC50 of 212 µM.

`C=C[C@]1(C)CC[C@@H](C(=C)CNC2CCCCC2)C[C@H]1C(=C)C`: the outcome in assay [1] was Active. In assay [2], this compound yielded an IC50 of 3.39 µM.

Regarding `C=C[C@]1(C)CC[C@@H](C(=C)C)C[C@H]1C(=C)C`, the outcome in assay [1] was Active. In addition, in assay [2], the IC50 was found to be 236 µM.

Consider `C=C[C@]1(C)CC[C@@H](C(=C)COCCOC)C[C@H]1C(=C)C`, for which the result in assay [1] was Active. In addition, in assay [2], half-maximal inhibition (IC50) was put at 238 µM.
